# Calls of active or inactive are those of the source. The calls are words filed in the database; no cut-off is given here.
# Columns and labels:
# [1] = biological target: T1, Glucocorticoid receptor (Homo sapiens) (UniProt P04150); experiment: Transcriptional activation in CV-1 cells expressing human glucocorticoid receptor compared to Dexamethasone; type: functional, cell-based
# T1 sequence (whole entry): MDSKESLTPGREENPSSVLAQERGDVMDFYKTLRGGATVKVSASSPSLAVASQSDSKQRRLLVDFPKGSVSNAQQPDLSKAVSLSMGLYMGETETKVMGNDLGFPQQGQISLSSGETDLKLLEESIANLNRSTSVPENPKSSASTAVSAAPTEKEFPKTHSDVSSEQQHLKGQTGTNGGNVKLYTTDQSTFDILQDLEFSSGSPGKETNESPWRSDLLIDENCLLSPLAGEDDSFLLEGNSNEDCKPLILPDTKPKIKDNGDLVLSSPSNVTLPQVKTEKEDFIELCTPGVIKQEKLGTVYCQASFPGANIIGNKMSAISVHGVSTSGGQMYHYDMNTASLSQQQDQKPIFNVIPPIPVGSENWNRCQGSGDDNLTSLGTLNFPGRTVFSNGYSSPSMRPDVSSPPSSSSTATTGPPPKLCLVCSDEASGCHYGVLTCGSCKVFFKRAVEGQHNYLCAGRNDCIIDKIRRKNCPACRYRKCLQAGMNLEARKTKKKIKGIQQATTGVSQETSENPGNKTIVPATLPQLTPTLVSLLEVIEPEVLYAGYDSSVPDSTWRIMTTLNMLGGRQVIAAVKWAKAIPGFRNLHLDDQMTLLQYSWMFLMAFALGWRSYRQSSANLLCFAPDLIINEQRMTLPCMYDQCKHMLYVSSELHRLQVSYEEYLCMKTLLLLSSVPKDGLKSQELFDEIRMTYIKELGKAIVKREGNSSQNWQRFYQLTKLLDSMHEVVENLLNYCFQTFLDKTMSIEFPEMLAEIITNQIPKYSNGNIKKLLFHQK
# In short: (§1)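 GRE activation co-transfection in CV-1 cells: hGR receptor plasmid plus a luciferase reporter driven by part of the MMTV promoter (four GRE sites, no known AP-1 or NFκB affinity). Full seven-point, half-log concentration-response curves run in triplicate. EC50 is the concentration at half-maximal response; efficacy is given as % of the dexamethasone maximal response.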
# [2] = biological target: T2, Glucocorticoid receptor (Homo sapiens, UniProt P04150); experiment: Transcriptional repression in HepG2 cells expressing human glucocorticoid receptor; - = low efficacy or a functional efficacy <20%; type: cell-based
# T2 sequence (P04150 whole entry): T1 sequence (whole entry)
# In short: (§2)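 Cotransfection in HepG2 cells with a luciferase reporter under an E-selectin promoter carrying one NFκB and one AP-1 site. Readout is repression of transcription. Seven-point half-log concentration-response curves. EC50 taken at half-maximal response. Efficacy expressed as % of the dexamethasone maximum. Mean of two experiments in triplicate, single run, or ≥3 experiments.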
# [3] = biological target: T2, Glucocorticoid receptor; experiment: Binding affinity towards human glucocorticoid receptor (GR) was determined using [3H]dexamethasone as radioligand in […] cells; type: cell-based
# [4] = biological target: T2, Glucocorticoid receptor; experiment: Transcriptional activation in CV-1 cells expressing human glucocorticoid receptor; - = low efficacy or a functional efficacy <20%; type: cell-based
# In short: (§3)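 Cotransfection of an hGR receptor plasmid with a luciferase reporter driven by the MMTV promoter (four GREs) in CV-1 cells. Seven-point half-log concentration-response curves. EC50 taken as half-maximal response. Efficacy expressed as % of the dexamethasone maximum. Mean of two experiments in triplicate, single triplicate run, or ≥3 experiments in triplicate.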
# [5] = system: Rattus norvegicus; experiment: Reduction in carrageenan induced paw edema in rat after oral dose; type: functional
# In short: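 Sprague-Dawley rats dosed orally, then given carrageenan into the hind paw. Edema read at 3 h as the increase in paw volume. ED50 dose calculated from dose-dependent inhibition of edema.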
# [6] = biological target: T2, Glucocorticoid receptor; experiment: Transcriptional repression in HepG2 cells expressing human glucocorticoid receptor; type: functional, cell-based
# [7] = biological target: T1, Glucocorticoid receptor (Homo sapiens); experiment: Transcriptional repression in HepG2 cells expressing human glucocorticoid receptor compared to Dexamethasone; - = low efficacy or a functional efficacy <20%; type: cell-based
# In short: (§4)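 Repression co-transfection in HepG2 cells: luciferase reporter under an E-selectin promoter carrying one NFκB and one AP-1 binding site. Full seven-point, half-log concentration-response curves run in triplicate. EC50 is the concentration at half-maximal response; maximal efficacy is given as % of the dexamethasone maximal response.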
# [8] = biological target: T1, Glucocorticoid receptor (Homo sapiens); experiment: Transcriptional activation in CV-1 cells expressing human glucocorticoid receptor compared to Dexamethasone; - = low efficacy or a functional efficacy <20%; type: cell-based; in short: as §1
# [9] = Binding affinity towards aldosterone receptor (Mineralocorticoid receptor); design: species or system Homo sapiens
# In short: (§5)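 Competition radioligand binding; tracers [3H]aldosterone (MR) and [3H]estradiol (ER). Bound ligand collected on hydroxyapatite, washed with ice-cold buffer, counted by scintillation. IC50 obtained from Hill analysis of binding curves, Ki from Cheng-Prusoff. Mean of two experiments in triplicate, single triplicate run, or ≥3 experiments in triplicate.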
# [10] = biological target: T3, Progesterone receptor (Homo sapiens, UniProt P06401); experiment: Displacement of [3H]progesterone from human Progesterone receptor A
# T3 sequence (P06401 whole entry): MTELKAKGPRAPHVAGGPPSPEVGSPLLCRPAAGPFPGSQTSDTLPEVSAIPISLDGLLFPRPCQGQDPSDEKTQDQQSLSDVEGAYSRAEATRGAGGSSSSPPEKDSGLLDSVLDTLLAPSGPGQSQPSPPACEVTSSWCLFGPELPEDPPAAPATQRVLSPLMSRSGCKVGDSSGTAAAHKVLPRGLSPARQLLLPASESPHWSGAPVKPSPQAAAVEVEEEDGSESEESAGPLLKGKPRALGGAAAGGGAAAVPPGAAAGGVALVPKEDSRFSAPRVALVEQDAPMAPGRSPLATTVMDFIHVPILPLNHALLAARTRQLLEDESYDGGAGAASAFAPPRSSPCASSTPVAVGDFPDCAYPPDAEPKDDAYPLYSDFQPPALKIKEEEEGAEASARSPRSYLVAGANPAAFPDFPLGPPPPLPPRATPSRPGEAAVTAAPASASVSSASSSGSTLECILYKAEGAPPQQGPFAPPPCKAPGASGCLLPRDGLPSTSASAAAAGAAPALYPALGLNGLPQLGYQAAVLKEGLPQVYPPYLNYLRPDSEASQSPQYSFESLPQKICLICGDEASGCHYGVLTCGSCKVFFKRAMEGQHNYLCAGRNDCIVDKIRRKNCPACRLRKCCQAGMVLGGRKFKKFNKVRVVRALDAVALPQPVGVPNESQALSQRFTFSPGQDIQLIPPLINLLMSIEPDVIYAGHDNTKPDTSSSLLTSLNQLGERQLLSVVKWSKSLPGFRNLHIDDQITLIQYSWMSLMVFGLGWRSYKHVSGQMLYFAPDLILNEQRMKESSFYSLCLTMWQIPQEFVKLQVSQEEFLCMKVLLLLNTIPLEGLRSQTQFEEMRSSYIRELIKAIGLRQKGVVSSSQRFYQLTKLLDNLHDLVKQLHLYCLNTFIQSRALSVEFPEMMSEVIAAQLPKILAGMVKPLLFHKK
# [11] = biological target: T2, Glucocorticoid receptor; experiment: Transcriptional activation in CV-1 cells expressing human glucocorticoid receptor; type: functional, cell-based; in short: as §3
# [12] = Binding affinity towards estradiol receptor (Estrogen receptor); design: species or system Homo sapiens; in short: as §5
# [13] = biological target: T4, Androgen receptor (Homo sapiens, UniProt P10275); experiment: Binding affinity towards testosterone receptor
# T4 sequence (P10275 whole entry): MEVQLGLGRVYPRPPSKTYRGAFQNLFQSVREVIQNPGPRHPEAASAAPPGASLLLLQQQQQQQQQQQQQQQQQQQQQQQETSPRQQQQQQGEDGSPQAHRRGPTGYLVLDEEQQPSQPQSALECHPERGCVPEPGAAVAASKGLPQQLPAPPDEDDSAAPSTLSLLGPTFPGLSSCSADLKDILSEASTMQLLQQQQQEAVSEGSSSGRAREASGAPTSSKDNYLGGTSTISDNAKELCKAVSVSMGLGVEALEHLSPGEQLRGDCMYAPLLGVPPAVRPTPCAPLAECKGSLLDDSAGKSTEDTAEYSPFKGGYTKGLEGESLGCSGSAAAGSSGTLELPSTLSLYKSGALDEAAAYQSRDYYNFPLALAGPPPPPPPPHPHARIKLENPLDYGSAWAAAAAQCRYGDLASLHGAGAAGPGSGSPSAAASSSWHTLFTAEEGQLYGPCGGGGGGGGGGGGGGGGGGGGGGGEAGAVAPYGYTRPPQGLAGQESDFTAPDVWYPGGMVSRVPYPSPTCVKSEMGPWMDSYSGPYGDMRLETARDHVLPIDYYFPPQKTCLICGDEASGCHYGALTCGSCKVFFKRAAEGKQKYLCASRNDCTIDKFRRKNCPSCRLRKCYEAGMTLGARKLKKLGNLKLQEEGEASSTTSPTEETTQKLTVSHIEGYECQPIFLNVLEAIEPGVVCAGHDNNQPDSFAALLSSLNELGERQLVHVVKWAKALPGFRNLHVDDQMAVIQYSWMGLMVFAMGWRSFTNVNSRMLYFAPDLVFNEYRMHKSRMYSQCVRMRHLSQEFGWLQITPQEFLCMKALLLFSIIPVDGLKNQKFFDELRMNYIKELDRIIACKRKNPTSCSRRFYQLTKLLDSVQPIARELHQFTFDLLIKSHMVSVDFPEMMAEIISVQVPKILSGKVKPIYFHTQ
# [14] = biological target: T2, Glucocorticoid receptor; experiment: Transcriptional activation in CV-1 cells expressing human glucocorticoid receptor; - = low efficacy or a functional efficacy <5%; type: cell-based; in short: as §3
# [15] = biological target: T1, Glucocorticoid receptor (Homo sapiens); experiment: Transcriptional activation in CV-1 cells expressing human glucocorticoid receptor compared to Dexamethasone; - = low efficacy or a functional efficacy <5%; type: cell-based; in short: as §1
# [16] = biological target: T1, Glucocorticoid receptor (Homo sapiens); experiment: Transcriptional repression in HepG2 cells expressing human glucocorticoid receptor compared to Dexamethasone; - = low efficacy or a functional efficacy <5%; type: cell-based; in short: as §4
# [17] = biological target: T2, Glucocorticoid receptor; experiment: Transcriptional repression in HepG2 cells expressing human glucocorticoid receptor; - = low efficacy or a functional efficacy <5%; type: cell-based; in short: as §2
# [18] = biological target: T3, Progesterone receptor; experiment: Displacement of [3H]progesterone from human Progesterone receptor A; - = low efficacy or functional efficacy <20%
# In short: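 Human PR-A expressed from baculovirus in Sf21 cells, cytosol about 40 µg protein. Incubated with about 0.8 nM [3H]progesterone overnight at 4 °C in Tris/EDTA/glycerol/DTT/molybdate buffer, pH 7.6. Nonspecific binding taken with 1 µM unlabeled progesterone. Hydroxyapatite capture, scintillation counting. IC50 from Hill analysis, Ki from Cheng-Prusoff.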
SMILES,Efficacy [1],EC50 [2],Ki [3],EC50 [4],ED50 [5],EC50 [6],other results
C=CCOc1cccc2c1-c1ccc3c(c1C(CC=C)O2)C(C)=CC(C)(C)N3 (stereo unspecified),0%,Not Active,88 nM,Not Active,–,–,–
C=CCC1Oc2ccc(O)c(Cl)c2-c2ccc3c(c21)C(C)=CC(C)(C)N3 (stereo unspecified),–,–,–,–,15 mg/kg,5 nM,–
C=CCC1Oc2cccc(OCc3ccccc3)c2-c2ccc3c(c21)C(C)=CC(C)(C)N3 (stereo unspecified),–,Not Active,6000 nM,Not Active,–,–,Efficacy [7]: inactive; Efficacy [8]: inactive
C=CCC1Oc2cccc(OC(F)F)c2-c2ccc3c(c21)C(C)=CC(C)(C)N3 (stereo unspecified),70%,–,2.2 nM,–,21 mg/kg,18 nM,Ki [9]: 35.8 nM; Ki [10]: 349 nM; EC50 [11]: 35 nM; Ki [12]: > 1000 nM; Ki [13]: 96.3 nM
C=CCC1Oc2cccc(OC)c2-c2ccc3c(c21)C(C)=CC(C)(C)N3 (stereo unspecified) [AL-43],68%,–,–,–,15 mg/kg,–,Ki [9]: 46 nM; Ki [12]: > 1000 nM; Ki [13]: 1230 nM
C=CCC1Oc2cccc(COC)c2-c2ccc3c(c21)C(C)=CC(C)(C)N3 (stereo unspecified),5%,–,–,–,–,305 nM,EC50 [14]: Not Active
C=CCC1Oc2cccc(C(=O)OC)c2-c2ccc3c(c21)C(C)=CC(C)(C)N3 (stereo unspecified),–,–,400 nM,–,–,–,EC50 [14]: Not Active; Efficacy [15]: inactive; Efficacy [16]: inactive; EC50 [17]: Not Active
C=CCC1Oc2cccc(OCC3CC3)c2-c2ccc3c(c21)C(C)=CC(C)(C)N3 (stereo unspecified),–,Not Active,2100 nM,Not Active,–,–,Efficacy [7]: inactive; Efficacy [8]: inactive
C=CCC1Oc2cccc(CN)c2-c2ccc3c(c21)C(C)=CC(C)(C)N3 (stereo unspecified),7%,–,140 nM,–,–,467 nM,EC50 [14]: Not Active
C=CCC1Oc2ccc(O)c(OC)c2-c2ccc3c(c21)C(C)=CC(C)(C)N3 (stereo unspecified),–,–,–,–,16 mg/kg,14 nM,Ki [10]: 150 nM
C=CCC1Oc2cccc(OCC)c2-c2ccc3c(c21)C(C)=CC(C)(C)N3 (stereo unspecified),0%,Not Active,65 nM,Not Active,–,–,–
C=CCC1Oc2ccc(OCC)c(OC)c2-c2ccc3c(c21)C(C)=CC(C)(C)N3 (stereo unspecified),–,Not Active,–,–,–,–,Ki [18]: Not Active

# Reference: ChEMBL document CHEMBL1144889 (J Med Chem, 2003)
